Experimental data: ChEMBL document CHEMBL3271961, “Dibenztroponeacetic and -propionic acids. Potent new antiinflammatory agents” (1977)

These molecules were tested on Rattus norvegicus (assay: Antiinflammatory activity in rat assessed as inhibition of carrageenan-induced paw edema administered into pad of right hind paw 1 hr before carrageenan challenge measured after 4 hrs relative to phenylbutazone). Conditions: in the assay text read “administered po” for “administered into pad of right hind paw”.
Format: functional
Summary of the method: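 Female rats, 80-90 g, gavaged with test material in 1 mL aqueous vehicle. One hour later, 0.05 mL of 1% carrageenan in 0.9% NaCl injected into the right hind paw pad. Rats killed 4 h after dosing. Both hind paws weighed, and the percent weight increase of the inflamed paw calculated. Six rats per group. Phenylbutazone standard usually at 3.6, 11 and 33 mg/kg.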
Work on `CC(O)(C(=O)O)c1ccc2c(=O)c3ccccc3ccc2c1` (racemic) yielded a Ratio of less than 0.5.
For `COC(=O)C(C)c1ccc2c(=O)c3ccccc3ccc2c1` (stereo not drawn), the Ratio was 15.
With `CC(C(=O)O)c1ccc2c(=O)c3ccccc3ccc2c1` (racemic) the Ratio was 44.
Work on `CCCCCCCCCCCCOC(=O)C(C)c1ccc2c(=O)c3ccccc3ccc2c1` (racemic) yielded a Ratio of 15.
Molecule `COC(=O)C(C)c1ccc2c(=O)c3ccccc3ccc2c1` (racemic) has a Ratio of 11.
With `CC(C(=O)[O-])c1ccc2c(=O)c3ccccc3ccc2c1.[Na+]` (stereo not drawn) the Ratio was 62.
For `CCN(C)CCOC(=O)C(C)c1ccc2c(=O)c3ccccc3ccc2c1` (racemic), the Ratio was 20.
`CC(C(=O)OCCCCN(C)C)c1ccc2c(=O)c3ccccc3ccc2c1` (racemic) gave a Ratio of 7.
In the case of `CCN(CC)CCOC(=O)C(C)c1ccc2c(=O)c3ccccc3ccc2c1.Cl` (racemic), the Ratio is reported as 14.
In the case of `CC(C)(C(=O)O)c1ccc2c(=O)c3ccccc3ccc2c1`, the Ratio is reported as 0.5.
In the case of `CCCCCCCCCCCCCCCCCCCCOC(=O)C(C)c1ccc2c(=O)c3ccccc3ccc2c1` (racemic), the Ratio is reported as “<=1”.
`CC(C(=O)O)c1ccc2c(=O)c3ccccc3ccc2c1` (single isomer, unassigned; (+)) was tested, and the Ratio was 68.
With `CC(C(=O)O)c1ccc2c(=O)c3ccccc3ccc2c1` (single isomer, unassigned; (-)) the Ratio was 1.5.
With `CC(C(=O)OCCN(C)C)c1ccc2c(=O)c3ccccc3ccc2c1` (racemic) the Ratio was 30.
Work on `CC(C(=O)OCCN1CCOCC1)c1ccc2c(=O)c3ccccc3ccc2c1.Cl` (racemic) yielded a Ratio of 9.
For `CC(C)CCOC(=O)C(C)c1ccc2c(=O)c3ccccc3ccc2c1` (racemic), the Ratio was 6.
For `CC(C(=O)OCCN(C)C)c1ccc2c(=O)c3ccccc3ccc2c1` (single isomer, unassigned; (+)), the Ratio was 45.
Molecule `CC(C(=O)OCCN1CCCCC1)c1ccc2c(=O)c3ccccc3ccc2c1` (racemic) has a Ratio of 15.
With `CCC(C(=O)O)c1ccc2c(=O)c3ccccc3ccc2c1` (racemic) the Ratio was 7.
`O=C(O)Cc1ccc2c(=O)c3ccccc3ccc2c1` was tested, and the Ratio was 6.
Work on `C=C(C(=O)O)c1ccc2c(=O)c3ccccc3ccc2c1` yielded a Ratio of 4.
For `COC(=O)Cc1ccc2c(=O)c3ccccc3ccc2c1`, the Ratio was 3.

What follows are molecules tested on Mus musculus (assay: Analgesic activity in po dosed mouse assessed as inhibition of phenylquinone-induced writhing measured up to 10 mins relative to aspirin). Conditions: not given.
Format: functional
Summary of the method: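 Male mice, 18-20 g, dosed orally in aqueous vehicle at time zero. Writhing induced 20 min later by ip injection of 0.25 mL 0.02% phenylquinone, then counted over the next 10 min. Groups of usually 8-10 mice. Aspirin standard given at 16.5, 50 and 150 mg/kg. Relative potency determined graphically or by Finney's methods.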
With `CC(O)(C(=O)O)c1ccc2c(=O)c3ccccc3ccc2c1` (racemic) the Ratio was 1.5.
With `CC(C(=O)O)c1ccc2c(=O)c3ccccc3ccc2c1` (racemic) the Ratio was 12.
Molecule `CCCCCCCCCCCCOC(=O)C(C)c1ccc2c(=O)c3ccccc3ccc2c1` (racemic) has a Ratio of less than 0.5.
In the case of `COC(=O)C(C)c1ccc2c(=O)c3ccccc3ccc2c1` (racemic), the Ratio is reported as 2.
`CCN(C)CCOC(=O)C(C)c1ccc2c(=O)c3ccccc3ccc2c1` (racemic) gave a Ratio of less than 2.
Work on `CC(C(=O)OCCCCN(C)C)c1ccc2c(=O)c3ccccc3ccc2c1` (racemic) yielded a Ratio of less than 3.
`CCN(CC)CCOC(=O)C(C)c1ccc2c(=O)c3ccccc3ccc2c1.Cl` (racemic) gave a Ratio of 10.
`CCCCCCCCCCCCCCCCCCCCOC(=O)C(C)c1ccc2c(=O)c3ccccc3ccc2c1` (racemic) showed a Ratio of less than 0.5.
`CC(C(=O)O)c1ccc2c(=O)c3ccccc3ccc2c1` (single isomer, unassigned; (+)) was tested, and the Ratio was 20.
Molecule `CC(C(=O)O)c1ccc2c(=O)c3ccccc3ccc2c1` (single isomer, unassigned; (-)) has a Ratio of 1.5.
`CC(C(=O)OCCN(C)C)c1ccc2c(=O)c3ccccc3ccc2c1` (racemic) gave a Ratio of 7.
Work on `CC(C(=O)OCCN1CCOCC1)c1ccc2c(=O)c3ccccc3ccc2c1.Cl` (racemic) yielded a Ratio of less than 1.
Work on `CC(C)CCOC(=O)C(C)c1ccc2c(=O)c3ccccc3ccc2c1` (racemic) yielded a Ratio of 1.7.
`CC(C(=O)OCCN1CCCCC1)c1ccc2c(=O)c3ccccc3ccc2c1` (racemic) showed a Ratio of less than 2.
Work on `CCC(C(=O)O)c1ccc2c(=O)c3ccccc3ccc2c1` (racemic) yielded a Ratio of 2.
In the case of `O=C(O)Cc1ccc2c(=O)c3ccccc3ccc2c1`, the Ratio is reported as 2.
Molecule `C=C(C(=O)O)c1ccc2c(=O)c3ccccc3ccc2c1` has a Ratio of 1.
`COC(=O)Cc1ccc2c(=O)c3ccccc3ccc2c1` was tested, and the Ratio was less than 1.

What follows are molecules tested on Rattus norvegicus (assay: Antiinflammatory activity in po dosed rat assessed as inhibition of carrageenan immersed cotton pellet-induced granuloma administered daily once for 7 days measured one day after last dose relative to indomethacin). Conditions: not given.
Format: functional
Summary of the method: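 Two 50-mg cotton pellets, soaked 24 h in 1% carrageenan, dried, then dipped in 1% penicillin G/1% streptomycin, implanted sc dorso-lumbar in 180-200 g rats (one sex per test). Daily oral dosing for 7 days. Next day, pellets with granulomas removed, dried 24 h at 100 °C, weighed. Usually nine rats/group. Indomethacin standard at 0.5, 1, 2, 4 mg/kg/day.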
Molecule `O=C(O)Cc1ccc2c(=O)c3ccccc3ccc2c1` has a Ratio of 0.1.

What follows are molecules tested on Rattus norvegicus (assay: Antiarthritic activity in po dosed rat assessed as inhibition of adjuvant-induced arthritis administered twice daily for 17 days measured on day 18 relative to indomethacin). Conditions: not given.
`COC(=O)C(C)c1ccc2c(=O)c3ccccc3ccc2c1` (stereo not drawn) was tested, and the Ratio was 2.
`O=C(O)Cc1ccc2c(=O)c3ccccc3ccc2c1` gave a Ratio of 0.1.
